The nature of series [1]: Intrinsic clearance in mouse liver microsomes by LC/MS/MS analysis. It is filed as ADME, Microsome. The settings on record: read-out: CLH. Put shortly: (§1)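 Compound depletion in liver microsomes of the named species, measured by LC/MS/MS. In vitro half-life gave hepatic extraction ratio and predicted metabolic clearance.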
Series [2] concerns Mycobacterium tuberculosis. Briefly: Antimicrobial activity against Mycobacterium tuberculosis H37Rv ATCC 27294 after 5 days by three-fold serial dilution assay. It is filed as functional. Conditions: H37Rv ATCC 27294, 120 h. Put shortly:
(§2)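 H37Rv grown in 7H9 broth with 0.05% Tween 80 and 10% ADS. Compounds in 90% DMSO, three-fold serially diluted in duplicate. Early-log culture diluted to OD600 0.02 was added, then incubated at 37 °C for 5 days. Growth read by absorbance. MIC50 (50% growth inhibition) taken from non-linear curve fits. Isoniazid ran as internal control in every assay.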

Series [3] concerns Mycobacterium tuberculosis. As to the kind of experiment: Ratio of isoniazid MIC50 to compound MIC50 against Mycobacterium tuberculosis H37Rv ATCC 27294. It is filed as functional. In a few lines: as §2
Series [4] in a line: Aqueous solubility of the compound at pH 6.8 after 24 hrs by high-throughput equilibrium solubility assay. The series is classed as physicochemical. Conditions: buffer. In a few lines: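 Miniaturized shake-flask equilibrium method. DMSO stock removed by centrifugal evaporation, aqueous buffer added, shaken 24 h. Plunger pushed through a filter membrane, shaken a further 30 min, and filtrate quantified by HPLC.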

The test system of series [5] is Mycobacterium tuberculosis. Briefly: Antitubercular activity against Mycobacterium tuberculosis H37Rv infected in Balb/c mouse model assessed as log CFU reduction at 100 mg/kg, po qd administered for 28 days relative to untreated control. Also noted: dose 100 mg/kg. It is filed as functional, organism-based. Put shortly: (§3)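 Balb/c mice infected intranasally on day 0 with 10^3 H37Rv bacilli. Oral dosing, once daily, 7 days a week for 28 days, began 7 days post-infection at 25 or 75 mg/kg; ethambutol 100 mg/kg served as positive control. Lungs removed aseptically and homogenized. CFU counted by serial dilution plating on 7H11 agar; log lung CFU compared with untreated controls.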

Series [6] can be described thus: Volume of distribution at steady state in mouse at 5 mg/kg, iv by LC/MS analysis. The series is classed as ADME, organism-based. Also on record: dose 5 mg/kg, route intravenous. The settings on record: in vivo, read-out: Vdss. In a few lines: (§4)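 Mice dosed p.o. at 25 mg/kg (2.5 mg/mL) or i.v. at 5 mg/kg (1 mg/mL). Vehicles varied: propanediol/solutol in pH 4.6 acetate buffer, or microemulsion/Cremophor-based mixes. Blood taken 0.08–24 h (i.v. first point 0.02 h), three mice per time point. Plasma extracted with acetonitrile:methanol:acetic acid and quantified by LC/MS/MS (LLOQ 1–3 ng/mL). Noncompartmental analysis of mean profiles; F from dose-corrected p.o./i.v. AUC.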

Series [7] in a line: Elimination half life in mouse at 5 mg/kg, iv by LC/MS analysis. It is filed as ADME, organism-based. Also noted: dose 5 mg/kg, route intravenous. The settings on record: in vivo, read-out: beta t1/2 (converted). Put shortly: as §4
Series [8] can be described thus: Clearance in mouse at 5 mg/kg, iv by LC/MS analysis. Also on record: dose 5 mg/kg, route intravenous. It is filed as ADME, organism-based. The settings on record: in vivo. In a few lines:
as §4

Series [9] is described as follows: AUC (0 to 24 hrs) in mouse at 5 mg/kg, iv and 75 mg/kg, po by LC/MS analysis. The series is classed as ADME, organism-based. The settings on record: plasma.
A short description of series [10]: Intrinsic clearance in human liver microsomes by LC/MS/MS analysis. It is filed as ADME. The settings on record: read-out: CLH. In a few lines: as §1
A short description of series [11]: Elimination half life in mouse at 25 mg/kg, po by LC/MS analysis. The series is classed as ADME, organism-based. Also on record: dose 25 mg/kg, route oral. Conditions: in vivo, read-out: beta t1/2 (converted). In a few lines: as §4
A short description of series [12]: Intrinsic clearance in rat liver microsomes by LC/MS/MS analysis. It is filed as ADME. The settings on record: read-out: CLH. Put shortly:
as §1

Series [13] deals with Mycobacterium tuberculosis. Briefly: Antitubercular activity against Mycobacterium tuberculosis H37Rv infected in Balb/c mouse model assessed as log CFU reduction at 25 mg/kg, po qd administered for 28 days relative to untreated control. The series is classed as functional. Put shortly:
as §3

Series [14] in a line: AUC (0 to 24 hrs) in mouse at 25 mg/kg, po by LC/MS analysis. The series is classed as ADME, organism-based. Also noted: time < 24 hr, dose 25 mg/kg, route oral. The settings on record: plasma. Put shortly: as §4
Series [15] concerns Mycobacterium tuberculosis. As to the kind of experiment: Antitubercular activity against Mycobacterium tuberculosis H37Rv infected in Balb/c mouse model assessed as log CFU reduction at 75 mg/kg, po qd administered for 28 days relative to untreated control. It is filed as functional. In a few lines:
as §3

Series [16] in a line: Cmax in mouse at 25 mg/kg, po by LC/MS analysis. It is filed as ADME, organism-based. Also on record: dose 25 mg/kg, route oral. Conditions: in vivo. Put shortly:
as §4

For series [17], the system named is THP-1. Briefly: Cytotoxicity against human THP1 cells. It is filed as cell-based.
The nature of series [18]: Elimination half life in mouse at 5 mg/kg, iv and 75 mg/kg, po by LC/MS analysis. The series is classed as ADME, organism-based. Conditions: in vivo, read-out: beta t1/2 (converted).
The nature of series [19]: Oral bioavailability in mouse at 25 mg/kg by LC/MS analysis. It is filed as ADME, organism-based. The settings on record: in vivo. Put shortly: as §4

This note sets out measurements from ChEMBL document CHEMBL3085699, “Design, synthesis, and biological evaluation of indole-2-carboxamides: a promising class of antituberculosis agents” (J Med Chem, 2013).

Converted amounts (≈) assume the structure as drawn. The source made the active and inactive calls. No cut-off for these calls is given here. Bounds are passed on as bounds.

As to `Cc1cc(C)c2cc(C(=O)N[C@@H]3CCCC[C@@H]3C)[nH]c2c1`, in series [1], the microsomal CLint was 433 µL/min/mg. In [2], this compound had an MIC50 of 0.079 µM (≈ 0.0225 µg/mL). For the same compound, the Ratio in series [3] is reported as 4. This compound also gave a thermodynamic solubility at 24 h in series [4] of under 4 µM.
Consider `CC[C@@H](CO)NCCN[C@@H](CC)CO`, for which the result in series [5] was Active.
On to `CC1(C)CCC(NC(=O)c2cc3c(Cl)cc(Cl)cc3[nH]2)CC1`, for which the Vd in series [6] came out at 4.11 L/kg. In addition, the microsomal CLint in series [1] came out at 13 µL/min/mg; in [10], 59 µL/min/mg; in series [12], 139 µL/min/mg. For the same compound, the half-life in [7] is 5.25 h; in series [11], 5.96 h; in series [18] it was 8.14 h. The clearance in series [8] is 18.1 mL/min/kg. The compound further yielded an AUC(0-t) in series [9] of 70.3 µM·h. Moreover, the FC in series [13] is 2.6; in series [15], 4.79. In [2], the MIC50 is 0.015 µM (≈ 0.00509 µg/mL). Besides, the exposure AUC(0-t) at 24 h in series [14] was 33.9 µM·h. The Cmax in [16] amounted to 3.51 µM. Moreover, the thermodynamic solubility at 24 h in series [4] is under 4 µM. The same compound came in with an Activity in series [17] of over 20 µM. The bioavailability in series [19] was found to be 53%.
